Tests used:
Type in all cases: functional
Settings in all cases: read-out: GI
[1] = tested on: SW-620; test: Antitumor activity against human SW-620 cells assessed as growth inhibition at 10 uM relative to control
How it was run: (§1)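 Drug exposure 48 h at 37 °C, 5% CO2. Adherent cells fixed with cold TCA (10% final), suspension cells with TCA (16% final). Stained with 0.4% SRB in 1% acetic acid, dissolved in 10 mM Tris, A515. Growth relative to time-zero and untreated control.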

[2] = tested on: NCI/ADR-RES; test: Antitumor activity against human NCI-ADR-RES cells assessed as growth inhibition at 10 uM relative to control
How it was run: (§2)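 After drug addition, plates were incubated 48 h at 37 °C under 5% CO2. Adherent cells were fixed with cold TCA (10% final, 60 min, 4 °C) and suspension cells with 16% final TCA. Staining used 0.4% SRB in 1% acetic acid, solubilized in 10 mM trizma, read at A515. Percent growth was calculated from time-zero, control and treated absorbances.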

[3] = tested on: SR; test: Antitumor activity against human SR cells assessed as growth inhibition at 10 uM relative to control; how it was run: as §1
[4] = tested on: MCF7; test: Antitumor activity against human MCF7 cells assessed as growth inhibition at 10 uM relative to control; how it was run: as §2
[5] = tested on: UACC-62; test: Antitumor activity against human UACC-62 cells assessed as growth inhibition at 10 uM relative to control; how it was run: as §1
[6] = tested on: HOP-92; test: Antitumor activity against human HOP-92 cells assessed as growth inhibition at 10 uM relative to control; how it was run: as §2
[7] = tested on: SK-MEL-5; test: Antitumor activity against human SK-MEL-5 cells assessed as growth inhibition at 10 uM relative to control; how it was run: as §1
[8] = tested on: HCT-15; test: Antitumor activity against human HCT-15 cells assessed as growth inhibition at 10 uM relative to control; how it was run: as §2
[9] = tested on: NCI-H23; test: Antitumor activity against human NCI-H23 cells assessed as growth inhibition at 10 uM relative to control; how it was run: as §2
[10] = tested on: ACHN; test: Antitumor activity against human ACHN cells assessed as growth inhibition at 10 uM relative to control; how it was run: as §2
[11] = tested on: NCI-H522; test: Antitumor activity against human NCI-H522 cells assessed as growth inhibition at 10 uM relative to control; how it was run: as §2
[12] = tested on: T47D; test: Antitumor activity against human T47D cells assessed as growth inhibition at 10 uM relative to control; how it was run: as §1
[13] = tested on: 786-0; test: Antitumor activity against human 786-0 cells assessed as growth inhibition at 10 uM relative to control; how it was run: as §2
[14] = tested on: SN12C; test: Antitumor activity against human SN12C cells assessed as growth inhibition at 10 uM relative to control; how it was run: as §1
[15] = tested on: HL-60; test: Antitumor activity against human HL-60 cells assessed as growth inhibition at 10 uM relative to control; how it was run: as §2
[16] = tested on: MDA-MB-468; test: Antitumor activity against human MDA-MB-468 cells assessed as growth inhibition at 10 uM relative to control; how it was run: as §2
[17] = tested on: Malme-3M; test: Antitumor activity against human Malme-3M cells assessed as growth inhibition at 10 uM relative to control; how it was run: as §2
[18] = tested on: COLO 205; test: Antitumor activity against human COLO 205 cells assessed as growth inhibition at 10 uM relative to control; how it was run: as §2
[19] = tested on: LOX IMVI; test: Antitumor activity against human LOX IMVI cells assessed as growth inhibition at 10 uM relative to control; how it was run: as §2
[20] = tested on: RPMI-8226; test: Antitumor activity against human RPMI-8226 cells assessed as growth inhibition at 10 uM relative to control; how it was run: as §2
[21] = tested on: A498; test: Antitumor activity against human A498 cells assessed as growth inhibition at 10 uM relative to control; how it was run: as §2
[22] = tested on: UO-31; test: Antitumor activity against human UO-31 cells assessed as growth inhibition at 10 uM relative to control; how it was run: as §1
[23] = tested on: MOLT-4; test: Antitumor activity against human MOLT-4 cells assessed as growth inhibition at 10 uM relative to control; how it was run: as §2
[24] = tested on: CCRF-CEM; test: Antitumor activity against human CCRF-CEM cells assessed as growth inhibition at 10 uM relative to control; how it was run: as §2
[25] = tested on: CAKI-1; test: Antitumor activity against human CAKI-1 cells assessed as growth inhibition at 10 uM relative to control; how it was run: as §2
[26] = tested on: SK-OV-3; test: Antitumor activity against human SK-OV-3 cells assessed as growth inhibition at 10 uM relative to control; how it was run: as §1
[27] = tested on: K562; test: Antitumor activity against human K562 cells assessed as growth inhibition at 10 uM relative to control; how it was run: as §2
[28] = tested on: RXF 393; test: Antitumor activity against human RXF 393 cells assessed as growth inhibition at 10 uM relative to control; how it was run: as §2
[29] = tested on: U-251; test: Antitumor activity against human U-251 cells assessed as growth inhibition at 10 uM relative to control; how it was run: as §1
[30] = tested on: NCI-H226; test: Antitumor activity against human NCI-H226 cells assessed as growth inhibition at 10 uM relative to control; how it was run: as §2
[31] = tested on: DU-145; test: Antitumor activity against human DU-145 cells assessed as growth inhibition at 10 uM relative to control; how it was run: as §2
[32] = tested on: IGROV-1; test: Antitumor activity against human IGROV-1 cells assessed as growth inhibition at 10 uM relative to control; how it was run: as §2
[33] = tested on: HOP-62; test: Antitumor activity against human HOP-62 cells assessed as growth inhibition at 10 uM relative to control; how it was run: as §2
[34] = tested on: Hs-578T; test: Antitumor activity against human Hs-578T cells assessed as growth inhibition at 10 uM relative to control; how it was run: as §2
[35] = tested on: MDA-MB-231; test: Antitumor activity against human MDA-MB-231 cells assessed as growth inhibition at 10 uM relative to control; how it was run: as §2
[36] = tested on: SF-268; test: Antitumor activity against human SF-268 cells assessed as growth inhibition at 10 uM relative to control; how it was run: as §2
[37] = tested on: SNB-75; test: Antitumor activity against human SNB-75 cells assessed as growth inhibition at 10 uM relative to control; how it was run: as §1
[38] = tested on: A549; test: Antitumor activity against human A549 cells assessed as growth inhibition at 10 uM relative to control; how it was run: as §2
[39] = tested on: SK-MEL-2; test: Antitumor activity against human SK-MEL-2 cells assessed as growth inhibition at 10 uM relative to control; how it was run: as §2
[40] = tested on: SF-295; test: Antitumor activity against human SF-295 cells assessed as growth inhibition at 10 uM relative to control; how it was run: as §2
[41] = tested on: TK-10; test: Antitumor activity against human TK-10 cells assessed as growth inhibition at 10 uM relative to control; how it was run: as §1
[42] = tested on: MDA-MB-435; test: Antitumor activity against human MDA-MB-435 cells assessed as growth inhibition at 10 uM relative to control; how it was run: as §2
[43] = tested on: HCT-116; test: Antitumor activity against human HCT-116 cells assessed as growth inhibition at 10 uM relative to control; how it was run: as §2
[44] = tested on: HT-29; test: Antitumor activity against human HT-29 cells assessed as growth inhibition at 10 uM relative to control; how it was run: as §2
[45] = tested on: OVCAR-8; test: Antitumor activity against human OVCAR-8 cells assessed as growth inhibition at 10 uM relative to control; how it was run: as §2
[46] = tested on: SF-539; test: Antitumor activity against human SF-539 cells assessed as growth inhibition at 10 uM relative to control; how it was run: as §2

Structure (SMILES): N#Cc1c(-c2ccc(Cl)cc2)nc(N/N=C/c2cccc(Cl)c2)nc1N1CCOCC1
- inhibition of growth at 10 µM [1]: 46.7%
- inhibition of growth at 10 µM [2]: 10.8%
- inhibition of growth at 10 µM [3]: 91.3%
- inhibition of growth at 10 µM [4]: < 14.1%
- inhibition of growth at 10 µM [5]: < 1%
- inhibition of growth at 10 µM [6]: 10.7%
- inhibition of growth at 10 µM [7]: < 1%
- inhibition of growth at 10 µM [8]: 64.6%
- inhibition of growth at 10 µM [9]: < 1%
- inhibition of growth at 10 µM [10]: 25.7%
- inhibition of growth at 10 µM [11]: < 1%
- inhibition of growth at 10 µM [12]: 23.4%
- inhibition of growth at 10 µM [13]: 29.9%
- inhibition of growth at 10 µM [14]: < 1%
- inhibition of growth at 10 µM [15]: 28.5%
- inhibition of growth at 10 µM [16]: 14.9%
- inhibition of growth at 10 µM [17]: < 1%
- inhibition of growth at 10 µM [18]: 39%
- inhibition of growth at 10 µM [19]: 14.5%
- inhibition of growth at 10 µM [20]: 35%
- inhibition of growth at 10 µM [21]: 57.8%
- inhibition of growth at 10 µM [22]: 46.5%
- inhibition of growth at 10 µM [23]: 46.7%
- inhibition of growth at 10 µM [24]: 27.5%
- inhibition of growth at 10 µM [25]: 20.8%
- inhibition of growth at 10 µM [26]: < 1%
- inhibition of growth at 10 µM [27]: 64.9%
- inhibition of growth at 10 µM [28]: < 1%
- inhibition of growth at 10 µM [29]: < 1%
- inhibition of growth at 10 µM [30]: 10.7%
- inhibition of growth at 10 µM [31]: 24%
- inhibition of growth at 10 µM [32]: 24.8%
- inhibition of growth at 10 µM [33]: < 1%
- inhibition of growth at 10 µM [34]: < 1%
- inhibition of growth at 10 µM [35]: < 1%
- inhibition of growth at 10 µM [36]: < 1%
- inhibition of growth at 10 µM [37]: 19.9%
- inhibition of growth at 10 µM [38]: 18.1%
- inhibition of growth at 10 µM [39]: < 1%
- inhibition of growth at 10 µM [40]: < 1%
- inhibition of growth at 10 µM [41]: < 1%
- inhibition of growth at 10 µM [42]: < 1%
- inhibition of growth at 10 µM [43]: 29.2%
- inhibition of growth at 10 µM [44]: 59.6%
- inhibition of growth at 10 µM [45]: < 1%
- inhibition of growth at 10 µM [46]: 20.9%

Source: ChEMBL document CHEMBL5376013, “Design, synthesis and biological evaluation of novel morpholinopyrimidine-5-carbonitrile derivatives as dual PI3K/mTOR inhibitors” (RSC Med Chem, 2024)
